Shown are actives, neighbours in structure and some others; about 1.4% of the full set was active somewhere.
Thrombin inh – inhibitors of human thrombin | alpha-thrombin, Boc-VPR-AMC fluorogenic substrate cleavage | inhibition, % at 5 µM | actives 0.26% (n = 220,000) | P00734;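 active = inhibition at or above 40%; inactive = inhibition below 40%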
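Material: human alpha-thrombin enzyme / Medium: pH 7.5 Tris (50 mM) with NaCl 150 mM, Tween 20 0.05% / Compound: single-point dosing at 5 µM, 0.2% DMSO / Incubation: enzyme reaction carried out at room temperature / Detection: AMC fluorescence, 355/460 nm / Read-out basis: percent inhibition scaled between no-compound controls and no-enzyme blanks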
FXIIa inh – inhibitors of human coagulation factor XIIa | inhibition, % at 5 µM | AID 800 | purified FXIIa, Boc-QGR-AMC fluorogenic substrate, 2 h | actives 0.3% (n = 220,000) | P00748; in the data active = inhibition above about 40%
Target sequence (P00748 20-372 limits assumed): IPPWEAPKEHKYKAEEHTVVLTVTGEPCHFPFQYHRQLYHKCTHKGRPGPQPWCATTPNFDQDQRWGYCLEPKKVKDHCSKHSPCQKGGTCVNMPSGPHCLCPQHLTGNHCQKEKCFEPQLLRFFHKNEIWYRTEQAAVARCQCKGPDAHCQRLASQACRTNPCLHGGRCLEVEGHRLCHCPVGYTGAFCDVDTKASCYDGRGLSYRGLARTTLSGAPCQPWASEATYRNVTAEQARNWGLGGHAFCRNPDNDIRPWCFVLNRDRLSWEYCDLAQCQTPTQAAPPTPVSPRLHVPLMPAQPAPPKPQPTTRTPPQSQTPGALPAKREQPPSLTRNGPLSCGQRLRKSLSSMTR
Target sequence (P00748 373-615 limits assumed): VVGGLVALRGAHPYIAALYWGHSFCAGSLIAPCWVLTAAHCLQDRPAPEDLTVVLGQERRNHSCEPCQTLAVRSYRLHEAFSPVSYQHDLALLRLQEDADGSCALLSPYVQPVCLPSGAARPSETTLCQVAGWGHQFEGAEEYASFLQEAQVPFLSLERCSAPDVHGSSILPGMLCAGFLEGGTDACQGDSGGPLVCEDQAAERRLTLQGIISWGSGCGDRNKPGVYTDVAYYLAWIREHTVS
FXIa inh 1536 – factor XIa (human) inhibition. AID 798. P03951. purified FXIa, Boc-Glu-Ala-Arg-AMC fluorogenic substrate. actives 0.14% (n = 220,000). inhibition, % at 5 µM;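 active = inhibition of at least 40%; inactive = inhibition below 40%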;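 note: fluorescence of freed AMC excited at 355 nm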
KLK5 inh – blocks human kallikrein 5 protease activity. recombinant hK5, fluorogenic AMC substrate cleavage. inhibition, % at 5 µM. actives 0.59% (n = 210,000). Q9Y337;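 active = inhibition of 40% or more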
Calpain2 inh – blocks pig calpain II enzyme activity; purified calpain II, fluorogenic peptide substrate, 30 min; inhibition, % at 16 µM; actives 0.37% (n = 220,000); AID 1236;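 active = inhibition above about 50%, limit read from the data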
Hits are given with their value; n = inactive; x = no result shown.

SMILES	Thrombin inh	FXIIa inh	FXIa inh 1536	KLK5 inh	Calpain2 inh
O=C1c2ccccc2C(Nc2ccc3c(c2)OCCO3)N1c1ccccn1 (stereo unspecified)	n	n	n	51	n
COC(c1ccccc1)c1nnc(CCC(=O)N(C)CCOc2ccccc2)o1 (stereo unspecified)	n	n	n	n	n
COC(=O)c1cccc(NC(=O)Nc2ccc(Cl)cc2Cl)c1	n	n	n	42	n
CC12COC3(C(=O)Nc4ccc5ccccc5c4)CC1CCC32C (stereo unspecified)	n	x	n	n	n
CCC(=O)OCCn1c(=O)c2cc3c(=O)n(CCOC(=O)CC)c(=O)c3cc2c1=O	n	54	n	n	n
CCOC(=O)c1c(C)n(C)c2ccc(OC)c(NC(=O)CCN3CCC(Cc4ccccc4)CC3)c12	n	n	51.8	n	n
COc1ccc(NC(=O)c2ccc(=O)oc2)cc1	n	n	n	n	52
O=C(Nc1ccc(S(=O)(=O)N2CCCCCC2)cc1)c1ccc(Br)o1	n	n	n	n	54.9
CC(=O)/C(N=Nc1ccc(C(=O)O)cc1)=C(\C)O	n	n	n	n	n
Cc1c(N(C)C(=O)C2CCCN2S(=O)(=O)c2ccccc2)c(=O)n(-c2ccccc2)n1C (stereo unspecified)	104.0	n	n	71.2	n
O=C1c2ccccc2C(Nc2ccc3c(c2)OCCO3)N1c1ccc(Cl)cn1 (stereo unspecified)	n	n	n	n	n
O=C(Cn1c(=O)sc2ccccc21)Nc1ccc(S(=O)(=O)N2CCCC2)cc1	n	n	n	n	54.0
CN1CCN(C(=O)c2ccc3c(=O)n4c(nc3c2)CCCCC4)CC1	n	n	n	42.3	n
COC(=O)c1ccccc1NC(=O)N1CCCC1	n	n	n	n	n
Cc1ccc(C(O)P(=O)(OCc2ccccc2)c2ccc(N(C)C)cc2)cc1 (stereo unspecified)	n	n	n	n	n
CSc1cccc(NC(=O)C2CCN(C(=O)c3ccccc3C)CC2)c1	n	n	n	n	n
CCCCCCCCCn1c2c(c(=N)c3c1CCC3)CCC2	n	n	n	n	51
O=c1[nH]c2cc3c(cc2cc1CN(Cc1cccnc1)C(=S)NCc1ccco1)OCCO3	n	n	n	n	n
CCOC(=O)C1(CC2CCCCO2)CCN(S(=O)(=O)c2cc(C)cs2)CC1 (stereo unspecified)	n	n	n	n	n
COC(=O)c1ccc(S(=O)(=O)N2CCCCCC2)n1C	n	n	n	n	n
CCOc1cc(S(=O)(=O)N2CCCCC2)ccc1Cl	104.4	n	n	59.7	n
Cn1c(CNC(=O)Nc2ccccc2Cl)nnc1SCc1ccccc1	n	n	n	43	n
CC(C)(C)c1ccc(Oc2ccc(NC(=O)CCCC(=O)O)cn2)cc1	n	47	n	n	n
O=C(/C=C/c1ccc(F)cc1)NCC1(c2ccccc2)CCOCC1	n	n	n	n	n
CC1CCN(c2c(NCC3CCC(C(=O)NCCCc4ccccc4)CC3)c(=O)c2=O)CC1 (stereo unspecified)	n	n	n	n	n
SMILES	Thrombin inh	FXIIa inh	FXIa inh 1536	KLK5 inh	Calpain2 inh
COc1ccccc1CNC(=O)CSc1nnc2ccc(-c3cccnc3)nn12	n	n	n	n	n
O=C(/C(=C/c1cccnc1)n1ccnc1)c1ccc(Cl)cc1Cl	n	n	n	n	n
CCc1nnc(NC(=O)CCC(=O)N2CCN(CCOc3ccc(C)cc3)CC2)s1	n	42.1	n	n	n
COc1cccc(C2=CC(c3ccc(OC)c(OC)c3)NC(=S)N2)c1 (stereo unspecified)	n	n	n	n	59
CCOC(=O)/C(C#N)=C/C1=C(N2CCOCC2)C(C)(C)OCC1	n	n	n	n	n
COc1cc(Cl)c(S(=O)(=O)N2CC(C)OC(C)C2)cc1Cl (stereo unspecified)	n	n	n	53.8	n
COc1ccc(CNc2nc(NCc3ccc(OC)cc3)n(C(=O)c3ccncc3)n2)cc1	n	n	n	x	n
CCN(CC)c1ccc(/C=C(\C#N)C(=O)NCc2ccco2)cc1	n	n	n	64.5	n
Cc1nn(CCC#N)c(N)c1C1(O)C(=O)Nc2c(Cl)cc(Cl)cc21 (stereo unspecified)	n	n	n	n	n
O=C(c1ccc(-c2nnc(-c3ccccc3)o2)cc1)N1CCCCCC1	n	n	n	n	60
Clc1ccccc1Cn1nnc2c(NCCN3CCOCC3)ncnc21	n	n	47	n	n
CCCC1=NCCn2cccc21	n	n	n	n	n
CSc1nc(Sc2ccccc2)c2ccccc2n1	n	n	n	n	n
CC(CCc1ccccc1)NC(=O)C1CCN(S(=O)(=O)N2CCOCC2)CC1 (stereo unspecified)	n	n	n	n	n
COc1cccc(-c2cnc(NCc3cc(Cl)ccc3O)n2C)c1	n	n	n	n	55
CC(C)Cn1c(N)c(C(=O)COC(=O)/C=C/c2cccs2)c(=O)n(C)c1=O	n	n	n	n	52.9
Cc1nnc(NC(=O)CSc2nc3ccccc3o2)s1	n	n	n	n	n
O=C(Nc1cccc(F)c1)C1CCN(C(=O)c2ccccc2Cl)CC1	n	n	n	46	n
CCN(CC)CCCNCC(=O)Nc1ccc(OC)c(Cl)c1	n	n	n	42	n
CC(=O)N(C)c1ccc(NC(=O)Nc2ccc(C)cc2)cc1	n	n	n	n	51
O=C(NCc1ccncc1)c1ccc(Oc2ccccc2)cc1	x	n	n	n	n
CCC(C)NC(=O)C1CN(S(=O)(=O)c2ccccc2)CCN1S(=O)(=O)c1ccccc1 (stereo unspecified)	n	41	n	n	n
CC(Nc1nc2ncn(Cc3ccccc3)c2c(=O)[nH]1)C(=O)O (stereo unspecified)	62	n	n	n	n
CCCCCCn1c2c(c(=N)c3c1CCC3)CCC2	n	n	n	n	n
Cc1ccc(S(=O)(=O)NC(CC(=O)NCc2ccco2)c2ccco2)cc1 (stereo unspecified)	n	n	n	n	n
SMILES	Thrombin inh	FXIIa inh	FXIa inh 1536	KLK5 inh	Calpain2 inh
Cc1ccccc1NC(=O)c1ccc(N/N=C/c2ccccc2O)c([N+](=O)[O-])c1	n	n	n	n	55.0
CCCN(CCC)CCCNS(=O)(=O)c1ccc2c(c1)oc(=O)n2C	n	n	n	n	n
CCOC(=O)C1CCN(c2nc3c(C)cccn3c(=O)c2/C=C(\C#N)S(=O)(=O)c2ccccc2)CC1	n	n	n	n	n
Cc1cc(NC(=O)CSc2nc3ccccc3c(=O)n2-c2ccccc2)no1	n	n	n	43.3	n
COc1cccc(-n2c(SCC(=O)OC(C)C)nnc2-c2cccnc2)c1	n	n	n	n	52.0
O=C(NCc1ccncc1)/C(=C/c1cccc([N+](=O)[O-])c1)NC(=O)c1ccccc1	n	n	n	n	n
CC(C)OCCCNS(=O)(=O)c1ccc2c(c1)oc(=O)n2C	n	n	n	42	n
COc1ccc(NC(=O)C(Cl)=C(Cl)Cl)cn1	n	n	n	103.5	n
CCCCNC(=O)C1C2C=CC3(CN(Cc4ccc(C)cc4)C(=O)C13)O2 (stereo unspecified)	n	n	n	n	n
COCCCn1c(-c2ccc(Cl)cc2)n[nH]c1=S	n	n	n	n	n
NC1=NC(=O)/C(=C\c2cccnc2)S1	n	n	n	n	n

High-throughput results: PubChem BioAssay, several laboratories
